Assays:
[1] = tested on: Bacteria; experiment: Inhibition of bacterial NDM1 expressed in Escherichia coli DH10B assessed as potentiation of cefazolin-induced antibacterial activity by measuring cefazolin MIC at 32 ug/ml after 16 hrs by broth micro-dilution method (reference value: 8 ug/ml)
[2] = Inhibition of bacterial L1 expressed in Escherichia coli BL21(DE3) using cefazolin as substrate by spectrometric method; set-up: species or system Bacteria
How it was run: (§1)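 Purified enzymes, overexpressed and purified by earlier methods, assayed under steady-state conditions by UV spectrometry in 50 mM Tris, pH 7.0. Substrate for NDM-1, VIM-2 and L1 was cefazolin (50 µM), read at 262 nm. Substrate for ImiS was imipenem (60 µM), read at 300 nm. Inhibitor varied 0–50 µM; IC50 is the concentration giving 50% loss of activity.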

[3] = tested on: Bacteria; experiment: Inhibition of bacterial L1 expressed in Escherichia coli DH10B assessed as potentiation of cefazolin-induced antibacterial activity by measuring cefazolin MIC at 32 ug/ml after 16 hrs by broth micro-dilution method (reference value: 32 ug/ml)
How it was run: (§2)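 Dose-dependent cefazolin MIC assay against E. coli DH10B expressing L1 from a pBCSK plasmid, with varied inhibitor doses up to 256 µg/mL. Fold decrease in MIC was taken relative to cefazolin alone. Medium pH was monitored during the assay.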

[4] = tested on: Bacteria; experiment: Inhibition of bacterial NDM1 expressed in Escherichia coli DH10B assessed as potentiation of cefazolin-induced antibacterial activity by measuring fold reduction in cefazolin MIC at 32 ug/ml after 16 hrs by broth micro-dilution method relative to cefazolin alone
[5] = tested on: Bacteria; experiment: Inhibition of bacterial VIM2 expressed in Escherichia coli DH10B assessed as potentiation of cefazolin-induced antibacterial activity by measuring cefazolin MIC at 32 ug/ml after 16 hrs by broth micro-dilution method (reference value: 512 ug/ml)
[6] = tested on: Bacteria; experiment: Inhibition of bacterial VIM2 expressed in Escherichia coli DH10B assessed as potentiation of cefazolin-induced antibacterial activity by measuring fold reduction in cefazolin MIC at 32 ug/ml after 16 hrs by broth micro-dilution method relative to cefazolin alone
[7] = Inhibition of bacterial ImiS expressed in Escherichia coli BL21(DE3) using imipenem as substrate by spectrometric method; set-up: species or system Bacteria; how it was run: as §1
[8] = Inhibition of bacterial NDM1 expressed in Escherichia coli BL21(DE3) using cefazolin as substrate by spectrometric method; set-up: species or system Bacteria; how it was run: as §1
[9] = Inhibition of bacterial VIM2 expressed in Escherichia coli BL21(DE3) using cefazolin as substrate by spectrometric method; set-up: species or system Bacteria; how it was run: as §1
[10] = tested on: Bacteria; experiment: Inhibition of bacterial ImiS expressed in Escherichia coli DH10B assessed as potentiation of imipenem-induced antibacterial activity by measuring imipenem MIC at 32 ug/ml after 16 hrs by broth micro-dilution method (reference value: 2 ug/ml)
[11] = tested on: Bacteria; experiment: Inhibition of bacterial NDM1 expressed in Escherichia coli BL21(DE3) at 50 uM using cefazolin as substrate by spectrometric method relative to control
[12] = tested on: Bacteria; experiment: Inhibition of bacterial ImiS expressed in Escherichia coli BL21(DE3) at 50 uM using imipenem as substrate by spectrometric method relative to control
[13] = tested on: Bacteria; experiment: Inhibition of bacterial VIM2 expressed in Escherichia coli BL21(DE3) at 50 uM using cefazolin as substrate by spectrometric method relative to control
[14] = Cytotoxicity against mouse L929 cells assessed as cell viability up to 200 uM after 48 hrs by CCK8 assay relative to control; assay type: cell-based; settings: read-out: Activity
How it was run: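 Mouse fibroblast L929 cells exposed to inhibitors at 12.5, 25, 50, 100, 200 and 400 µM working concentrations; percentage of cells maintaining viability measured.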

[15] = tested on: Bacteria; experiment: Inhibition of bacterial L1 expressed in Escherichia coli DH10B assessed as potentiation of cefazolin-induced antibacterial activity by measuring fold reduction in cefazolin MIC at 32 ug/ml after 16 hrs by broth micro-dilution method relative to cefazolin alone; how it was run: as §2
[16] = tested on: Bacteria; experiment: Inhibition of bacterial L1 expressed in Escherichia coli DH10B assessed as potentiation of cefazolin-induced antibacterial activity by measuring fold reduction in cefazolin MIC at 256 ug/ml after 16 hrs by broth micro-dilution method relative to cefazolin alone; how it was run: as §2
[17] = tested on: Escherichia coli; experiment: Toxicity against Escherichia coli DH10B expressing bacterial L1 up to 256 ug/ml after 16 hrs by broth micro-dilution method; assay type: organism-based, K-12 substr. DH10B; settings: in vivo
How it was run: (§3)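 Compounds alone, at the same doses used in the MIC potentiation assays, tested for antibacterial effect against E. coli with and without MβL expression.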

[18] = tested on: Bacteria; experiment: Inhibition of bacterial L1 expressed in Escherichia coli DH10B assessed as potentiation of cefazolin-induced antibacterial activity by measuring cefazolin MIC at 64 ug/ml after 16 hrs by broth micro-dilution method (reference value: 32 ug/ml); how it was run: as §2
[19] = tested on: Bacteria; experiment: Inhibition of bacterial NDM1 expressed in Escherichia coli BL21(DE3) at 20 uM using cefazolin as substrate by spectrometric method relative to control
[20] = tested on: Bacteria; experiment: Inhibition of bacterial L1 expressed in Escherichia coli DH10B assessed as potentiation of cefazolin-induced antibacterial activity by measuring decrease in cefazolin MIC after 16 hrs by broth micro-dilution method; how it was run: as §2
[21] = tested on: Bacteria; experiment: Inhibition of bacterial ImiS expressed in Escherichia coli BL21(DE3) at 40 uM using imipenem as substrate by spectrometric method relative to control
[22] = tested on: Escherichia coli; experiment: Toxicity against Escherichia coli DH10B up to 256 ug/ml after 16 hrs by broth micro-dilution method; assay type: organism-based, K-12 substr. DH10B; settings: in vivo; how it was run: as §3
[23] = tested on: Bacteria; experiment: Inhibition of bacterial L1 expressed in Escherichia coli DH10B assessed as potentiation of cefazolin-induced antibacterial activity by measuring cefazolin MIC at 16 ug/ml after 16 hrs by broth micro-dilution method (reference value: 32 ug/ml); how it was run: as §2
[24] = tested on: Bacteria; experiment: Inhibition of bacterial L1 expressed in Escherichia coli BL21(DE3) at 0.8 uM using cefazolin as substrate by spectrometric method relative to control
[25] = tested on: Bacteria; experiment: Inhibition of bacterial VIM2 expressed in Escherichia coli BL21(DE3) at 4 uM using cefazolin as substrate by spectrometric method relative to control
[26] = tested on: Bacteria; experiment: Inhibition of bacterial L1 expressed in Escherichia coli DH10B assessed as potentiation of cefazolin-induced antibacterial activity by measuring cefazolin MIC at 256 ug/ml after 16 hrs by broth micro-dilution method (reference value: 32 ug/ml); how it was run: as §2
[27] = tested on: Bacteria; experiment: Inhibition of bacterial L1 expressed in Escherichia coli DH10B assessed as potentiation of cefazolin-induced antibacterial activity by measuring cefazolin MIC at 128 ug/ml after 16 hrs by broth micro-dilution method (reference value: 32 ug/ml); how it was run: as §2
[28] = Stability of the compound in pH 7 Tris buffer at 50 uM after 24 hrs in presence of bacterial L1 by UV-Vis spectra analysis; assay type: ADME; settings: pH 7, 24 h
How it was run: (§4)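 Compound at 50 µM held in MES (pH 5.5, 6.0, 6.5), in Tris (pH 7.0–8.5), or in Tris pH 7.0 containing L1. Absorbance change at 401 nm followed over 24 h.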

[29] = Stability of the compound in pH 6 to 6.5 MES buffer at 50 uM after 24 hrs by UV-Vis spectra analysis; assay type: physicochemical; settings: pH 6, 24 h; how it was run: as §4
[30] = Stability of the compound in pH 7 Tris buffer at 50 uM after 24 hrs by UV-Vis spectra analysis; assay type: physicochemical; settings: pH 7, 24 h; how it was run: as §4

Row | SMILES | MIC [1] | IC50 [2] | MIC [3] | fold change (FC) [4] | MIC [5] | fold change (FC) [6] | IC50 [7] | IC50 [8] | IC50 [9] | MIC [10] | inhibition [13] | viability at 48 h [14] | fold change (FC) [15] | also measured
1 | O=C(O)c1ccc(N2C(=O)/C(=C/c3ccc(Cl)cc3Cl)SC2=S)cc1 | 1 µg/mL | 0.03 µM | 8 µg/mL | 4 to 8 | 128 µg/mL | 4 | 7.6 µM | 10.6 µM | 3.5 µM | 1 µg/mL |  |  |  | 
2 | O=C(O)c1ccc(N2C(=O)/C(=C/c3ccc4ccccc4c3)SC2=S)cc1 | > 64 µg/mL | 0.12 µM | 8 µg/mL |  | 128 µg/mL | 4 | 16.5 µM |  | 1.9 µM | 1 µg/mL |  |  |  | inhibition [11]: < 50%
3 | O=C(O)c1ccc(N2C(=O)/C(=C/c3ccc(C(F)(F)F)cc3)SC2=S)cc1 | 4 µg/mL | 0.07 µM | 8 µg/mL |  | 128 µg/mL | 4 | 7.8 µM | 10.6 µM | 2.36 µM | 1 µg/mL |  |  |  | 
4 | O=C(O)c1ccc(N2C(=O)/C(=C/c3ccccn3)SC2=S)cc1 | 2 µg/mL | 0.21 µM | 8 µg/mL | 4 to 8 | 128 µg/mL | 4 |  | 1.13 µM | 0.92 µM | 2 µg/mL |  |  |  | inhibition [12]: < 50%
5 | O=C(O)CN1C(=O)/C(=C/c2ccc([N+](=O)[O-])cc2[N+](=O)[O-])SC1=S | 8 µg/mL | 0.1 µM | 4 µg/mL |  | 512 µg/mL |  |  |  |  | 1 µg/mL | < 50% | 80% | 8 | inhibition [11]: < 50%; inhibition [12]: < 50%
6 | O=C(O)c1ccc(N2C(=O)/C(=C/c3ccccc3[N+](=O)[O-])SC2=S)cc1 | 4 µg/mL | 0.05 µM | 4 µg/mL |  | 128 µg/mL | 4 | 3 µM | 1.31 µM | 0.19 µM | 1 µg/mL |  | 80% | 8 | fold change (FC) [16]: 16; Activity [17]: Non-Toxic; MIC [18]: 4 µg/mL; inhibition [19]: > 95%; inhibition [20]: Dose-dependent effect; inhibition [21]: > 95%; Activity [22]: Non-Toxic; MIC [23]: 16 µg/mL; inhibition [24]: > 95%; inhibition [25]: > 95%; MIC [26]: 2 µg/mL; MIC [27]: 2 µg/mL
7 | COc1ccc(/C=C2\SC(=S)N(c3ccc(C(=O)O)cc3)C2=O)cc1 | 2 µg/mL | 0.31 µM | 4 µg/mL | 4 to 8 | > 512 µg/mL |  | 15 µM | 12 µM |  | 0.5 µg/mL | < 50% |  | 8 | Stability [28]: Stable; Stability [29]: Stable; Stability [30]: Stable
8 | O=C(O)c1ccc(N2C(=O)/C(=C/c3ccccc3)SC2=S)cc1 | 1 µg/mL | 0.21 µM | 8 µg/mL | 4 to 8 | 512 µg/mL |  | 18.3 µM | 8.7 µM |  | 1 µg/mL | < 50% |  |  | 
9 | O=C(O)c1ccc(N2C(=O)/C(=C/c3ccc(Cl)cc3)SC2=S)cc1 | 1 µg/mL | 0.07 µM | 8 µg/mL | 4 to 8 | 128 µg/mL | 4 | 7.7 µM | 12.2 µM | 3.6 µM | 1 µg/mL |  |  |  | 
10 | O=C(O)CN1C(=O)/C(=C/c2ccccc2[N+](=O)[O-])SC1=S | 4 µg/mL | 0.22 µM | 4 µg/mL |  | 256 µg/mL |  |  | 27.4 µM | 16.8 µM | 2 µg/mL |  | 80% | 8 | inhibition [12]: < 50%
11 | O=C(O)c1ccc(N2C(=O)/C(=C/c3ccc([N+](=O)[O-])cc3[N+](=O)[O-])SC2=S)cc1 | 1 µg/mL | 0.02 µM | 4 µg/mL | 4 to 8 | 128 µg/mL | 4 | 15.9 µM | 6.7 µM | 3.9 µM | 1 µg/mL |  | > 80% | 8 | fold change (FC) [16]: 32; Activity [17]: Non-Toxic; MIC [18]: 2 µg/mL; inhibition [20]: Dose-dependent effect; Activity [22]: Non-Toxic; MIC [23]: 8 µg/mL; MIC [26]: 1 µg/mL; MIC [27]: 2 µg/mL
12 | O=C(O)c1ccc(N2C(=O)/C(=C/c3cccc4ccccc34)SC2=S)cc1 | 8 µg/mL | 0.1 µM | 8 µg/mL |  | 512 µg/mL |  | 6.9 µM |  |  | 1 µg/mL | < 50% |  |  | inhibition [11]: < 50%

Source: ChEMBL document CHEMBL4251739, “Rhodanine as a Potent Scaffold for the Development of Broad-Spectrum Metallo-β-lactamase Inhibitors” (ACS Med Chem Lett, 2018)
